# Results as given in publication PMC12966599 (Journal of Pharmaceutical Analysis, 2025).
# Positions count from the first letter of the chain named. “Also recorded” adds a separate entry of the source.
# Tests used:
# [1] = tested on: SHP2; settings: read-out: IC50 against SHP2; previous study; ref 22 (Liu et al.); cited from earlier work
# [2] = target: T1, PTPN12 (PTP-PEST) (Homo sapiens, UniProt Q05209); test: Phosphatase selectivity, PTPN12; format: biochemical
# T1 sequence (Q05209 1-305): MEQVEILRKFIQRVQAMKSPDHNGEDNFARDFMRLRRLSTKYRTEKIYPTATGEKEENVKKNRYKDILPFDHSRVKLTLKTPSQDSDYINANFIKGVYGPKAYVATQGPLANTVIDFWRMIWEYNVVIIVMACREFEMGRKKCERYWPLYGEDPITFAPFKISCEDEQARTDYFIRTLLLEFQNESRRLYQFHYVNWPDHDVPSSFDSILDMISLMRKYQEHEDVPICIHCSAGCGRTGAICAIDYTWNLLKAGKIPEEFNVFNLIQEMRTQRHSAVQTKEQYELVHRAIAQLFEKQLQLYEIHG
# [3] = tested on: H1975 xenograft; test: NCI-H1975 xenograft model; format: in vivo, BALB/c nude mice
# Summary of the method: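 Female BALB/c nude mice, five weeks old, received a subcutaneous H1975 suspension (5 × 10^6/mL) in the right flank. At a mean tumor volume of 50–100 mm3 they were randomised into three groups. Compound in 0.5% CMC-Na was given intragastrically at 20 mg/kg/day; controls received vehicle. Body weight and tumor volume were recorded every two days. Tumor sections were stained for Ki-67, and tumor lysates were immunoblotted for p-ERK. Data are mean ± SD with two-sided t-test.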
# [4] = target: T2, SHP2-PTP (Homo sapiens, UniProt Q06124); test: SHP2-PTP inhibition assay; format: biochemical; settings: for IC50: IC50 (SHP2-PTP), DiFMUP substrate
# T2 sequence (Q06124 237-529): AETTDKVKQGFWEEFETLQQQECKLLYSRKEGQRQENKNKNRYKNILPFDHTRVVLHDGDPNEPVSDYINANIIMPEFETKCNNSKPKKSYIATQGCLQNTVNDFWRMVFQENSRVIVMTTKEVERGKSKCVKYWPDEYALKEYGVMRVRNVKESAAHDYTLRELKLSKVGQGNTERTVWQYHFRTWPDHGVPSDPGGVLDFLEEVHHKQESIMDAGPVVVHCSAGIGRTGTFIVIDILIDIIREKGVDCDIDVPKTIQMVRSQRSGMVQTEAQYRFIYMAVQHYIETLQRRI
# [5] = target: T3, PTPN1 (PTP1B) (Homo sapiens, UniProt P18031); test: Phosphatase selectivity, PTPN1; format: biochemical
# T3 sequence (P18031 1-321): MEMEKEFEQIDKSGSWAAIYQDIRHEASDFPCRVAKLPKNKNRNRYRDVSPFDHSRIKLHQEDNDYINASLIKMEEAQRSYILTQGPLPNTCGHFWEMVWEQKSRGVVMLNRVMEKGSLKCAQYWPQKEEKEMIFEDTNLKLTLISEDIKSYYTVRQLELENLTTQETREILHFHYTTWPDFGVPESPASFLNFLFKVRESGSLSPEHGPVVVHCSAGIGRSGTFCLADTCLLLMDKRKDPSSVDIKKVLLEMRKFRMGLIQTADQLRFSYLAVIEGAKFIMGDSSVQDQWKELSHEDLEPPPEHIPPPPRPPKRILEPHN
# [6] = target: T4, SHP2^E76K (Homo sapiens, UniProt Q06124, E76K); test: Inhibition of oncogenic mutant SHP2^E76K; format: biochemical
# T4 sequence (Q06124 1-525 E76K): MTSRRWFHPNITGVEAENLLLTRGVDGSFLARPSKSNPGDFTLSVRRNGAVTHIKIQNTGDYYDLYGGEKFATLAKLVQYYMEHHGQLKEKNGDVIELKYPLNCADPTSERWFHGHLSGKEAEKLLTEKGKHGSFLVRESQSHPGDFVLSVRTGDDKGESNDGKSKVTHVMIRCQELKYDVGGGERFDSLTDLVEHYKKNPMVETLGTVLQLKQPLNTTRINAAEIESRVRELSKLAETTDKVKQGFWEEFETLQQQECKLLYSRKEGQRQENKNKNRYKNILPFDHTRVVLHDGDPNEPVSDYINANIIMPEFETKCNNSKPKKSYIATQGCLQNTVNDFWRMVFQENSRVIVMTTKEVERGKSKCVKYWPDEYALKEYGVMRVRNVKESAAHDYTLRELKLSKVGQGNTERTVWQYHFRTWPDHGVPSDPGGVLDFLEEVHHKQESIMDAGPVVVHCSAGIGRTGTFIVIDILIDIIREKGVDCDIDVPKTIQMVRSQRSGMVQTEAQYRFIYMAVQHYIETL
# [7] = target: PTPN6 (SHP1) (Homo sapiens, UniProt P29350); test: Phosphatase selectivity, PTPN6; format: biochemical
# [8] = target: T5, SHP2-PTP^Q510A (Homo sapiens, UniProt Q06124, Q510A); test: BLI assay, SHP2-PTP^Q510A; format: binding
# T5 sequence (Q06124 237-529 Q510A): T2 sequence (Q06124 237-529) with Q274A
# [9] = tested on: NCI-H1975 cells; test: Colony formation assay; format: cell-based; settings: measured 10 days after compound treatment
# Summary of the method: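 About 10^3 H1975 cells per well in RPMI-1640 with 10% FBS were allowed to adhere overnight and treated the next day. Medium and compound were renewed every 3–4 days. When untreated wells reached confluence, colonies were fixed with formaldehyde, stained with 0.2% crystal violet and scanned.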
# [10] = target: T6, SHP2-FL (Homo sapiens, UniProt Q06124); test: SHP2-FL inhibition assay; format: biochemical
# T6 sequence (Q06124 1-525): T4 sequence (Q06124 1-525 E76K) with K76E
# [11] = target: T7, SHP2-PTP^R465A (Homo sapiens, UniProt Q06124, R465A); test: BLI assay, SHP2-PTP^R465A; format: binding
# T7 sequence (Q06124 237-529 R465A): T2 sequence (Q06124 237-529) with R229A
# [12] = target: T8, SHP2^D61V (Homo sapiens, UniProt Q06124, D61V); test: Inhibition of oncogenic mutant SHP2^D61V; format: biochemical
# T8 sequence (Q06124 1-525 D61V): T4 sequence (Q06124 1-525 E76K) with D61V, K76E
# [13] = target: T9, LMWPTP (ACP1) (Homo sapiens, UniProt P24666); test: Phosphatase selectivity, LMWPTP; format: biochemical
# T9 sequence (P24666 1-158): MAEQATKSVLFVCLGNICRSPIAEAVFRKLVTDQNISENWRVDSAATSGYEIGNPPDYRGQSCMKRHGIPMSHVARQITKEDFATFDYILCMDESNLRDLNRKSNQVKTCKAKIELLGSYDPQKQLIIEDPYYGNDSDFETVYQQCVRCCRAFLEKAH
# [14] = tested on: p-ERK in H1975 cells; test: ERK phosphorylation in cells; format: cell-based; settings: 10 μM
# Summary of the method: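 H1975 cells, grown in RPMI-1640 with 10% FBS, were exposed to 10 μM compound and lysed in RIPA buffer with phosphatase and protease inhibitors. Proteins were separated and transferred. Blots were probed overnight at 4 °C with antibodies to p-ERK1/2, total ERK and β-actin diluted in 5% BSA, then developed by enhanced chemiluminescence.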
# [15] = tested on: NCI-H1975 cells; test: Cell proliferation assay; format: cell-based; settings: CCK-8, day 3
# Summary of the method: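 About 1.5 × 10^3 H1975 cells per well, in RPMI-1640 with 10% FBS, were treated with compound at 0–50 μM. On day 3 CCK-8 reagent was added and optical density read. Untreated wells served for background correction.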
# [16] = target: PTPRA (RPTPα) (Homo sapiens, UniProt P18433); test: Phosphatase selectivity, PTPRA; format: biochemical
# [17] = tested on: SHP2 knockdown H1975 cells; test: Cell proliferation in SHP2 knockdown cells; format: cell-based; settings: SHP2 siRNA treated H1975 cells versus H1975
# [18] = target: T10, SHP2^T253M (Homo sapiens, UniProt Q06124, T253M); test: Inhibition of tunnel-site mutant SHP2^T253M; format: biochemical
# T10 sequence (Q06124 1-525 T253M): T4 sequence (Q06124 1-525 E76K) with K76E, T253M
# [19] = 20 mg/kg/day oral, versus vehicle
# Chain of PTPRA (RPTPα) (P18433 183-802): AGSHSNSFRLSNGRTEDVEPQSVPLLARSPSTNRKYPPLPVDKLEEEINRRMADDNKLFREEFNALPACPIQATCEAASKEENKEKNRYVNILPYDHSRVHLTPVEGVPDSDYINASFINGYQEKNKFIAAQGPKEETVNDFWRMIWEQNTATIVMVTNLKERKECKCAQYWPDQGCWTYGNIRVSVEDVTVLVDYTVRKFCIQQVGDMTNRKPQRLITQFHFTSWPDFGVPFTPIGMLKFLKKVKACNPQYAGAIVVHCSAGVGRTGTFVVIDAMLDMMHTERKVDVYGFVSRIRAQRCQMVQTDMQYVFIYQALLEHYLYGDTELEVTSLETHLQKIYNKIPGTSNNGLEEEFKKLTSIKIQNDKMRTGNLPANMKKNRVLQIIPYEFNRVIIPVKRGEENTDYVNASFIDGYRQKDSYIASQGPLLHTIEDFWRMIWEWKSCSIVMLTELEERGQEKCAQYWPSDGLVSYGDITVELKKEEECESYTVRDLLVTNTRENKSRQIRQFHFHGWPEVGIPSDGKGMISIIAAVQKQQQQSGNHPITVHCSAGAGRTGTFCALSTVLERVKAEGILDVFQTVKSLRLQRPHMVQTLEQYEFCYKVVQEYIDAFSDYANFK
# Chain of PTPN6 (SHP1) (P29350 1-597 isoform P29350-3): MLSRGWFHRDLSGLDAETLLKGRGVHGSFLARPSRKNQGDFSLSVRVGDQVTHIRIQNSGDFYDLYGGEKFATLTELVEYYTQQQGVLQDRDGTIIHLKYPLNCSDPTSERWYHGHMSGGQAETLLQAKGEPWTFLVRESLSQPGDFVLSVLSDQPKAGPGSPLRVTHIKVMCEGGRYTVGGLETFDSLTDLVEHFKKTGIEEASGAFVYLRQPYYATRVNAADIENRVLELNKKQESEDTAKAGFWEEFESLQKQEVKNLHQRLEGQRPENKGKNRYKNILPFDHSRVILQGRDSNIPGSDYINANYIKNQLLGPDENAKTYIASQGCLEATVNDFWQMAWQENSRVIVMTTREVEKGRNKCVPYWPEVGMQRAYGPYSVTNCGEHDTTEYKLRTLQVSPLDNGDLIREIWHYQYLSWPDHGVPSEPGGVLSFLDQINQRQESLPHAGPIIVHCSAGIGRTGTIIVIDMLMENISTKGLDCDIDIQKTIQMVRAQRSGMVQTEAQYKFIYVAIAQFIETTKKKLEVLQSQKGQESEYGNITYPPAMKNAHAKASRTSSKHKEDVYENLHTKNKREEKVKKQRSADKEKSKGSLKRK
smiles,measurement,setting,value
C[C@H]1COC2=C1C(=O)C(=O)c1c2ccc2c1CCCC2(C)C [Cryptotanshinone],IC50,[1],22.5 µM
"Cc1cccc2c3c(ccc12)C1=C(C(=O)C3=O)[C@@H](C)CO1 [DHT, dihydrotanshinone I]",IC50,[2],32.1 ± 3.8 µM
same,body weight change,"[3]; 20 mg/kg/day oral, full treatment course",No body weight loss
same,Ki-67 staining in tumor tissue,[3]; [19],reduced Ki-67 staining positive areas
same,MAPK phosphorylation in tumor tissue,[3]; [19],marked decrease
same,tumor growth in NCI-H1975 xenograft,"[3]; oral gavage 20 mg/kg daily, 20-day treatment, versus vehicle, 20 mg/kg",significant tumor growth suppression; also recorded: modest anti-tumor effect
same,fold higher inhibitory potency against SHP2 than cryptotanshinone,"[4]; DiFMUP screening, versus cryptotanshinone",4.7 fold
same,IC50,[4],1.06 ± 0.21 µM
same,fold lower SHP2-PTP IC50 than tanshinone IIA,[4]; versus tanshinone IIA,13 fold
same,IC50,[5],9.3 ± 0.94 µM
same,IC50,[6],1.61 ± 0.26 µM
same,IC50,[7],2.5 ± 0.3 µM
same,direct interaction with SHP2-PTP^Q510A (BLI),[8],significantly abolished the direct interaction
same,colony formation of NCI-H1975 cells,[9],significant suppression
same,SHP2-FL inhibitory activity (in words),[10],comparable inhibitory activity
same,direct interaction with SHP2-PTP^R465A (BLI),[11],significantly abolished the direct interaction
same,IC50,[12],1.34 ± 0.36 µM
same,IC50,[13],> 100 µM
same,ERK phosphorylation (Western blot),[14],significant decrease
same,proliferation of NCI-H1975 cells,[15],significant suppression
same,IC50,[16],50.4 ± 5.3 µM
same,sensitivity of SHP2-depleted H1975 cells (anti-proliferation),[17],significantly lower sensitivity
C[C@@H]1OCC2(CCN(c3cnc(Sc4ccnc(N)c4Cl)c(N)n3)CC2)[C@@H]1N [TNO155],effect of SHP2^T253M mutation on efficacy (in words),[18],eliminated the efficacy
Cc1coc2c1C(=O)C(=O)c1c-2ccc2c(C)cccc12 [Tanshinone I],IC50,[4],3.3 ± 1.2 µM
